≈ marks a conversion by molar mass, not a printed value. Calls of active or inactive are those of the source. The calls are words filed in the database; no cut-off is given here. Square brackets hold non-standard residues; d marks the D form. Peptide text beside a SMILES is read from it. * marks the point of attachment. X2 = C=CCOC(=O)[C@]12CCC(C)(C)C[C@H]1C1=CC[C@@H]3[C@@]4(C)CC[C@H](OC(=O)CCc5cn(CC(=O)*)nn5)C(C)(C)[C@@H]4CC[C@@]3(C)[C@]1(C)CC2; X11 = CCCc1cn(CC(=O)*)nn1; βAla = NCCC(=O)O
How the values were obtained:
[1] = tested on: Human immunodeficiency virus 1; test: Antiviral activity against HIV1 3B infected in human MT2 cells assessed as inhibition of viral entry compound treated at 200 nM at 6 hrs post infection measured 3 to 4 days post infection by time-of-addition assay
[2] = Selectivity index, ratio of CC50 for human MT2 cells to EC50 for HIV1 3B infected in human MT2 cells; format: toxicity, cell-based; details: read-out: Ratio CC50/EC50
[3] = tested on: Human immunodeficiency virus 1; test: Antiviral activity against HIV1 BaL infected in human […] cells assessed as inhibition of viral replication; format: functional, organism-based; details: Human immunodeficiency virus 1, BaL
Method in brief: (§1)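 MT-2 cells (1 × 10⁴) infected with 100 TCID₅₀ virus with or without peptides at graded concentrations. Culture supernatants collected on day 4 postinfection; p24 antigen quantified by ELISA. Percent inhibition and EC₅₀ calculated; tested in triplicate, mean ± standard deviation.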

[4] = tested on: Human immunodeficiency virus 1; test: Antiviral activity against HIV1 3B infected in human MT2 cells assessed as inhibition of viral p24 antigen production by ELISA; format: functional, organism-based; details: Human immunodeficiency virus 1, 3B
Method in brief: as §1

[5] = Cytotoxicity against human MT2 cells after 4 days by XTT assay; format: cell-based
Method in brief: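 MT-2 cells (5 × 10⁵/mL) mixed with equal volumes of graded conjugate concentrations and held at 37 °C for 4 days. XTT (1 mg/mL) with 0.02 μM phenazine methosulfate added for 4 h, then A450 read. CC50 calculated from the dose–response.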

[6] = Solubility of the compound in pure water by UV spectrophotometry; format: physicochemical
Method in brief: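 About 1 mg of peptide dissolved in 10 μL water or PBS and centrifuged. Supernatant concentration of the tyrosine-containing conjugate determined from UV absorbance at 280 nm.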

[7] = molecular target: GP41 (Human immunodeficiency virus 1) (UniProt Q76270); test: Inhibition of HIV1 gp41 NHR assessed as inhibition of 6HB formation by FRET assay
Method in brief: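 FRET competition assay. A bpy-labelled 31-mer NHR pocket peptide is trimerized by Fe(II) into env2.0, which quenches the Lucifer-yellow-tagged CP2 probe. Displacement of the probe raises fluorescence. Used 7 μM binding sites (three per trimer) and 1 μM CP2-LY.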

[8] = tested on: Rattus norvegicus; test: AUC (0 to t) in rat at 4 mg/kg, iv administered as single dose; format: ADME, organism-based, Plasma; set-up: dose 4 mg/kg, route intravenous; details: in vivo
Method in brief: (§2)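 Rats given one intravenous dose of 4 mg/kg. Peptide measured in plasma over time. Parameters (AUC(0−t), MRT(0−t), t1/2, Vd, Cmax) derived by model-independent analysis.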

[9] = tested on: Human immunodeficiency virus 1; test: Antiviral activity against T20-resistant HIV1 NL4-3 harboring gp41 D36G/N42T/N43K mutant infected in human MT2 cells; format: functional, organism-based
Method in brief: as §1

[10] = tested on: Rattus norvegicus; test: Half life in rat at 4 mg/kg, iv at 4 mg/kg, iv administered as single dose; format: ADME, organism-based; details: in vivo
Method in brief: as §2

[11] = Volume of distribution in rat at 4 mg/kg, iv administered as single dose; format: ADME, organism-based; set-up: dose 4 mg/kg, route intravenous; details: in vivo
Method in brief: as §2

[12] = tested on: Human immunodeficiency virus 1; test: Antiviral activity against T20-resistant HIV1 NL4-3 harboring gp41 D36G/V38A/N42D mutant infected in human MT2 cells; format: functional, organism-based
Method in brief: as §1

[13] = tested on: Human immunodeficiency virus 1; test: Ratio of EC50 for T20-resistant HIV1 NL4-3 harboring gp41 D36G/V38E/N42S mutant infected in human MT2 cells to EC50 for T20-sensitive HIV1 NL4-3 harboring gp41 D36G mutant infected in human MT2 cells; format: functional
Method in brief: (§3)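 MT-2 cells (1 × 10⁴) infected with 100 TCID₅₀ of HIV-1 NL4-3 gp41 mutant virus with or without peptide at graded concentrations. Culture supernatants collected on day 4 postinfection and p24 antigen measured by ELISA. Percent inhibition and EC₅₀ calculated, triplicate, mean ± standard deviation. Fold change = EC₅₀ against each mutant divided by EC₅₀ against the D36G strain.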

[14] = tested on: Human immunodeficiency virus 1; test: Antiviral activity against T20-resistant HIV1 NL4-3 harboring gp41 D36G/V38E/N42S mutant infected in human MT2 cells; format: functional, organism-based
Method in brief: as §1

[15] = tested on: Human immunodeficiency virus 1; test: Ratio of EC50 for T20-resistant HIV1 NL4-3 harboring gp41 D36G/N42T/N43K mutant infected in human MT2 cells to EC50 for T20-sensitive HIV1 NL4-3 harboring gp41 D36G mutant infected in human MT2 cells; format: functional
Method in brief: as §3

[16] = tested on: Human immunodeficiency virus 1; test: Antiviral activity against T20-resistant HIV1 NL4-3 harboring gp41 D36G/V38A mutant infected in human MT2 cells; format: functional, organism-based
Method in brief: as §1

[17] = tested on: Human immunodeficiency virus 1; test: Ratio of EC50 for T20-resistant HIV1 NL4-3 harboring gp41 D36G/V38A/N42D mutant infected in human MT2 cells to EC50 for T20-sensitive HIV1 NL4-3 harboring gp41 D36G mutant infected in human MT2 cells; format: functional
Method in brief: as §3

[18] = tested on: Human immunodeficiency virus 1; test: Ratio of EC50 for T20-resistant HIV1 NL4-3 harboring gp41 D36G/V38A mutant infected in human MT2 cells to EC50 for T20-sensitive HIV1 NL4-3 harboring gp41 D36G mutant infected in human MT2 cells; format: functional
Method in brief: as §3

[19] = Half life in rat liver homogenate at 8 ug/ml; format: ADME, tissue-based
[20] = Half life in rat kidney homogenate at 8 ug/ml; format: ADME, tissue-based
[21] = tested on: Human immunodeficiency virus 1; test: Ratio of EC50 for T20-resistant HIV1 NL4-3 harboring gp41 D36G/V38A/N42T mutant infected in human MT2 cells to EC50 for T20-sensitive HIV1 NL4-3 harboring gp41 D36G mutant infected in human MT2 cells; format: functional
Method in brief: as §3

[22] = tested on: Human immunodeficiency virus 1; test: Antiviral activity against T20-sensitive HIV1 NL4-3 harboring gp41 D36G mutant infected in human MT2 cells; format: functional, organism-based
Method in brief: as §1

[23] = Half life of the compound at 8 ug/ml by proteinase K digestion assay; format: ADME
[24] = tested on: Rattus norvegicus; test: Cmax in rat at 4 mg/kg, iv administered as single dose; format: ADME, organism-based; set-up: dose 4 mg/kg, route intravenous; details: in vivo
Method in brief: as §2

[25] = tested on: Human immunodeficiency virus 1; test: Antiviral activity against T20-resistant HIV1 NL4-3 harboring gp41 D36G/V38A/N42T mutant infected in human MT2 cells; format: functional, organism-based
Method in brief: as §1

[26] = molecular target: GP41 (Human immunodeficiency virus 1) (UniProt Q76270); test: Ratio of EC50 for HIV1 gp41-induced cell-cell fusion between viral envelope expressing human HL2/3 cells to CD4/CCR5 receptor expressing TZM-bl cells with wash out to EC50 for HIV1 gp41-induced cell-cell fusion between viral envelope expressing human HL2/3 cells to CD4/CCR5 receptor expressing TZM-bl cells; format: cell-based
Method in brief: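 Peptides preincubated with TZM-bl cells at 37 °C for 1 h, with or without washing away unbound peptide. EC50 compared between washed and unwashed cells, giving the n-fold change. Triplicates, mean ± SD.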

For `Cc1cn([C@H]2C[C@H](N=[N+]=[N-])[C@@H](CO)O2)c(=O)[nH]c1=O`, the inhibition [1] was “Active”.
`C=CCOC(=O)[C@]12CCC(C)(C)C[C@H]1C1=CC[C@@H]3[C@@]4(C)CC[C@H](OC(=O)CCc5cn(CC(=O)NCCCC[C@H](NC(=O)CCNC(=O)[C@H](CC(C)C)NC(=O)[C@H](CC(C)C)NC(=O)[C@H](CCC(=O)O)NC(=O)[C@H](CCC(N)=O)NC(=O)[C@H](CCC(=O)O)NC(=O)[C@H](CC(N)=O)NC(=O)[C@H](CCCCN)NC(=O)[C@H](CCC(=O)O)NC(=O)[C@H](CCC(N)=O)NC(=O)[C@H](CCC(N)=O)NC(=O)[C@H](CC(N)=O)NC(=O)[C@H](CCC(N)=O)NC(=O)[C@H](CO)NC(=O)[C@H](CCC(=O)O)NC(=O)[C@H](CCC(=O)O)NC(=O)[C@@H](NC(=O)[C@H](CC(C)C)NC(=O)[C@H](CO)NC(=O)[C@H](Cc6cnc[nH]6)NC(=O)[C@@H](NC(=O)[C@H](CC(C)C)NC(=O)[C@H](CO)NC(=O)[C@@H](NC(=O)[C@H](Cc6ccc(O)cc6)NC(=O)[C@H](CC(N)=O)NC(=O)[C@H](CC(N)=O)NC(C)=O)[C@@H](C)O)[C@@H](C)CC)[C@@H](C)CC)C(N)=O)nn5)C(C)(C)[C@@H]4CC[C@@]3(C)[C@]1(C)CC2` (Ac-NNYTSLIHSLIEESQNQQEKNEQELL[βAla]K(X2)-NH2) gave a selectivity ratio [2] of 2640, an EC50 [3] of 0.271 nM and an EC50 [4] of 3.11 nM. For the same compound, the CC50 at 96 h [5] was 8220 nM and the solubility [6] was 12.4 mg/mL (≈ 3.1 mM).
For `CCCc1cn(CC(=O)NCCC(=O)N[C@@H](CC(N)=O)C(=O)N[C@@H](CC(N)=O)C(=O)N[C@@H](Cc2ccc(O)cc2)C(=O)N[C@H](C(=O)N[C@@H](CO)C(=O)N[C@@H](CC(C)C)C(=O)N[C@H](C(=O)N[C@@H](Cc2cnc[nH]2)C(=O)N[C@@H](CO)C(=O)N[C@@H](CC(C)C)C(=O)N[C@H](C(=O)N[C@@H](CCC(=O)O)C(=O)N[C@@H](CCC(=O)O)C(=O)N[C@@H](CO)C(=O)N[C@@H](CCC(N)=O)C(=O)N[C@@H](CC(N)=O)C(=O)N[C@@H](CCC(N)=O)C(=O)N[C@@H](CCC(N)=O)C(=O)N[C@@H](CCC(=O)O)C(=O)N[C@@H](CCCCN)C(=O)N[C@@H](CC(N)=O)C(=O)N[C@@H](CCC(=O)O)C(=O)N[C@@H](CCC(N)=O)C(=O)N[C@@H](CCC(=O)O)C(=O)N[C@@H](CC(C)C)C(=O)N[C@@H](CC(C)C)C(N)=O)[C@@H](C)CC)[C@@H](C)CC)[C@@H](C)O)nn1` ({X11-βAla}-NNYTSLIHSLIEESQNQQEKNEQELL-NH2), the inhibition [7] was “inactive”.
For enfuvirtide, the selectivity ratio [2] was > 2290, the AUCt [8] was 26900 ng·h/mL and the EC50 [9] was > 2000 nM. The t1/2 [10] was 131 min, the EC50 [3] was 2.88 nM and the Vd [11] was 0.44 L/kg. The EC50 [4] was 10.9 nM, the EC50 [12] was > 2000 nM and the CC50 at 96 h [5] was > 25000 nM. For the same compound, the “Ratio EC50” value [13] was >50, the EC50 [14] was > 2000 nM and the “Ratio EC50” value [15] was >50. The EC50 [16] was > 2000 nM, the “Ratio EC50” value [17] was >50 and the “Ratio EC50” value [18] was >50. The half-life at 8 ug/ml [19] was 31 min, the half-life at 8 ug/ml [20] was 16.9 min and the “Ratio EC50” value [21] was >50. The EC50 [22] was 40.6 nM, the half-life at 8 ug/ml [23] was 19.4 min and the Cmax [24] was 25500 ng/mL. The EC50 [25] was > 2000 nM and the Ratio EC50 [26] was 39.
